{"source": "paper PMC11543989", "about": "(Communications Biology, 2024)", "key": {"HCoV-229E [1]": {"test_system": "HCoV-229E", "experiment": "microbe, parasite or virus in culture", "type": "cell-based"}, "HCoV-229E [2]": {"test_system": "HCoV-229E", "type": "cell-based"}, "SARS-CoV-2 replicon": {"test_system": "SARS-CoV-2 replicon", "experiment": "HeLa-integrated SARS-CoV-2 replicon activity, N-HiBiT luminescence", "type": "cell-based", "outline": "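HeLa Flp-In T-REx replicon cells plated at 10% confluence, then induced 24 h later with 3 µg/mL doxycycline in regular FBS. After 16-24 h, a lytic detergent buffer with LgBiT and furimazine was added at a volume equal to the media to complement HiBiT-tagged nucleoprotein. Plates were shaken 10 min before reading luminescence. Replicon-free parental cells gave background; compound concentrations were compared with DMSO.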"}, "HCoV-229E [3]": {"test_system": "HCoV-229E", "details": "concentrations higher than 0.1 µM; cited from earlier work"}, "HCoV-229E [4]": {"test_system": "HCoV-229E", "type": "cell-based", "remark": "listed apart in the source"}, "SARS-CoV-2 [5]": {"test_system": "SARS-CoV-2", "details": "cited from earlier work"}, "AMPK, mTOR, Akt [6]": {"test_system": "AMPK, mTOR, Akt", "type": "cell-based, human", "details": "30 µM, HeLa-replicon cells, doxycycline 24 hours"}, "proximal lung organoids": {"test_system": "proximal lung organoids", "experiment": "Organoid viability by LDH release", "type": "cell-based, human", "details": "days 3 and 4, cordycepin 30 µM", "outline": "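Human proximal airway organoids derived from embryonic stem cells, expanded in matrigel in AES expansion medium, plated as one matrigel dome (~2000 organoids) per well. Test compounds (10 or 30 µM) or 0.5% DMSO were added on day 0, with three domes per condition. LDH release was read over 4 days; absorbance at 490 nm minus 680 nm background was converted to % cytotoxicity.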"}, "HCoV-229E [7]": {"test_system": "HCoV-229E", "type": "cell-based", "remark": "listed apart in the source"}, "AMPK, mTOR, Akt [8]": {"test_system": "AMPK, mTOR, Akt", "type": "cell-based, human"}, "SARS-CoV-2 [9]": {"test_system": "SARS-CoV-2", "type": "cell-based"}}, "note": "Entries after “also recorded” stand apart in the source; their conditions may differ."}
{"smiles": "Nc1ncnc2c1ncn2[C@@H]1O[C@H](COP(=O)(O)OP(=O)(O)OP(=O)(O)O)C[C@H]1O", "note": "[cordycepin-TP]", "values": [{"measurement": "229E viral RNA release", "setting": "HCoV-229E [1]; 10 µM, same concentration as cordycepin, […]", "result": "only weakly inhibited viral RNA release"}, {"measurement": "229E S protein expression (IF)", "setting": "HCoV-229E [2]", "result": "did not impact S protein expression"}]}
{"smiles": "CCC(CC)COC(=O)[C@H](C)N[P@](=O)(OC[C@H]1O[C@@](C#N)(c2ccc3c(N)ncnn23)[C@H](O)[C@@H]1O)Oc1ccccc1", "note": "[Remdesivir, remdesivir]", "values": [{"measurement": "IC50", "setting": "SARS-CoV-2 replicon; read-out: IC50, inhibition of replicon activity, 3 µg/mL doxycycline, 24 hours", "result": 0.4, "unit": "µM"}, {"measurement": "inhibition of 229E", "setting": "HCoV-229E [3]", "result": "~100", "unit": "%"}, {"measurement": "229E viral RNA release, pre-treatment assay", "setting": "HCoV-229E [4]", "result": "little to no inhibition"}]}
{"smiles": "COc1ccc2c(c1)[nH]c1c(C)nccc12", "note": "[harmine]", "values": [{"measurement": "IC50", "setting": "SARS-CoV-2 [5]", "result": 7.5, "unit": "µM"}]}
{"smiles": "Nc1ncnc2c1ncn2[C@@H]1O[C@H](CO)C[C@H]1O", "note": "[Cordycepin, cordycepin]", "values": [{"measurement": "inhibition of replicon activity", "setting": "SARS-CoV-2 replicon; 3 µg/mL doxycycline, 24 hours", "result": "did not show inhibition of replicon activity"}, {"measurement": "AMPK, mTOR or Akt phosphorylation", "setting": "AMPK, mTOR, Akt [6]", "result": "No significant changes"}, {"measurement": "total Akt levels", "setting": "AMPK, mTOR, Akt [6]", "result": "did decrease"}, {"measurement": "total mTOR protein levels", "setting": "AMPK, mTOR, Akt [6]", "result": "not affected"}, {"measurement": "cytotoxicity (LDH assay)", "setting": "proximal lung organoids", "result": "below 20%"}, {"measurement": "IC50", "setting": "HCoV-229E [1]; Human coronavirus 229E, Huh-7, read-out: IC50, 229E viral replication (Fig. 6B)", "result": 2.1, "unit": "µM"}, {"measurement": "infectivity by TCID50, fold higher than that observed for BTZ-1 and ADEP-42", "setting": "HCoV-229E [7]", "result": "around 5 fold"}, {"measurement": "reduction of SARS-CoV-2 RNA release", "setting": "SARS-CoV-2 SB2 strain", "result": 99, "unit": "%"}, {"measurement": "SI = CC50/IC50", "setting": "SARS-CoV-2 SB2 strain; SARS-CoV-2", "result": "more than 20"}, {"measurement": "phosphorylation level of AMPK", "setting": "AMPK, mTOR, Akt [8]", "result": "increased"}, {"measurement": "protein level of AMPK", "setting": "AMPK, mTOR, Akt [8]", "result": "remained constant"}, {"measurement": "total levels of mTOR and Akt compared to DMSO", "setting": "AMPK, mTOR, Akt [8]", "result": "large decrease"}, {"measurement": "229E viral RNA release in media, time of incubation assay", "setting": "HCoV-229E [4]", "result": "dramatically reduced viral RNA release in media even up to 72 hpi"}, {"measurement": "229E viral RNA release, pre-treatment assay", "setting": "HCoV-229E [4]", "result": "reduced viral RNA release; also recorded: strong inhibition"}, {"measurement": "level of 229E viral RNA released, time of removal assay", "setting": "HCoV-229E [4]", "result": "reduced the level of viral RNA released even after being removed"}, {"measurement": "difference in SARS-CoV-2 viral RNA release compared to DMSO", "setting": "SARS-CoV-2 [9]", "result": 100, "unit": "fold"}]}
{"smiles": "CN(C)C(=N)N=C(N)N", "note": "[Metformin, metformin]", "values": [{"measurement": "229E replication, various concentrations", "setting": "HCoV-229E [1]", "result": "inhibited 229E replication in a dose-dependent manner"}]}
